Measurements as given in ChEMBL document CHEMBL1671806, “New imidazolidinedione derivatives as antimalarial agents” (Bioorg Med Chem, 2011).
In brackets after ≈: the same amount, converted by molar mass. Activity calls are given as the source filed them. The calls are words filed in the database; no cut-off is given here.

Experiments:
[1] = tested on: Plasmodium falciparum; test: Antimicrobial activity against Plasmodium falciparum D6 by microdilution method; format: functional, organism-based
[2] = organism: Homo sapiens; test: Metabolic stability in human liver microsome by LC-MS/MS method; conditions: liver microsomes
[3] = tested on: Plasmodium berghei; test: Antiplasmodial activity against Plasmodium berghei sporozoites infected in orally dosed mouse assessed as cure from infection 160 mg/kg/day, po administered for three consecutive days before infection measured after at day 31; format: functional, organism-based
Method in brief: (§1)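 Mice were inoculated with P. berghei sporozoites. For oral dosing, compounds were ground and suspended in hydroxyethylcellulose plus Tween 80; for sc dosing, they were suspended in peanut oil. Doses were given once daily on three consecutive days: the day before, 4 h before, and the day after inoculation. Several dose levels were used, up to 320 mg/kg/day. Cure was scored.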

[4] = Toxicity in Plasmodium berghei sporozoites infected orally dosed mouse administered for three consecutive days one day before infection; format: organism-based; conditions: in vivo, po
Method in brief: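 Mice received P. berghei sporozoites. Each compound was ground and suspended in hydroxyethylcellulose plus Tween 80, then given orally at several dose levels up to 320 mg/kg/day. Dosing was once daily for three consecutive days: the day before, 4 h before, and the day after sporozoite inoculation.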

[5] = tested on: Plasmodium falciparum; test: Antimicrobial activity against Plasmodium falciparum TM91C235 by microdilution method; format: functional, organism-based
[6] = tested on: Plasmodium berghei; test: Antiplasmodial activity against Plasmodium berghei sporozoites infected in orally dosed mouse administered for three consecutive days one day before infection; format: functional; conditions: po, 24 h, read-out: MED; method in brief: as §1
[7] = organism: Mus musculus; test: Metabolic stability in mouse liver microsome by LC-MS/MS method; conditions: liver microsomes
[8] = tested on: Plasmodium falciparum; test: Antimicrobial activity against Plasmodium falciparum W2 by microdilution method; format: functional, organism-based
[9] = tested on: Plasmodium cynomolgi; test: Antiplasmodial activity against Plasmodium cynomolgi sporozoites infected in Rhesus monkey assessed as duration for detection of parasites in blood at 30 mg/kg/day, im administered for three consecutive days before infection (reference value: 8 days); format: functional; conditions: route intramuscular
[10] = tested on: Plasmodium cynomolgi; test: Antiplasmodial activity against Plasmodium cynomolgi sporozoites infected in Rhesus monkey assessed as delay in detection of parasites in blood at 30 mg/kg/day, im administered for three consecutive days before infection; format: functional; conditions: route intramuscular
[11] = Plasmodium falciparum, D6, read-out: IC50
[12] = Plasmodium falciparum, TM91C235, read-out: IC50
[13] = Plasmodium falciparum, W2, read-out: IC50

SMILES	IC50 [1, 11] [µg/mL]	half-life [2] [h]	Activity [3]	MTD at 3 days [4] [mg/kg/day]	IC50 [5, 12] [µg/mL]	minimal effective dose [6] [mg/kg/day]	half-life [7] [h]	IC50 [8, 13] [µg/mL]	IC50 [1] [µg/mL]	IC50 [5] [µg/mL]	IC50 [8] [µg/mL]	Time [9] [days]	Time [10] [days]
CCON/C(=N\C1=NC(=O)C(=O)N1C(C)C)Nc1ccc(Cl)c(Cl)c1	> 5	> 1	Active	< 40	> 5	160	> 1	> 5					
CC(C)N1C(=O)C(=O)N=C1/N=C(\Nc1ccccc1)Nc1ccc(Cl)c(Cl)c1	2.16 (≈ 5.16 µM)	> 1		≥ 160	2.6 (≈ 6.22 µM)	> 160	> 1	0.88 (≈ 2.1 µM)	2.16 (≈ 5.16 µM)	2.6 (≈ 6.22 µM)	0.88 (≈ 2.1 µM)		
CC(C)N1C(=O)C(=O)N=C1/N=C(\NCCCCN1CCCC1)Nc1ccc(Cl)c(Cl)c1	1.55 (≈ 3.32 µM)	> 1		≥ 160	> 5	> 160	> 1	2.3 (≈ 4.92 µM)	1.55 (≈ 3.32 µM)		2.3 (≈ 4.92 µM)		
CC(C)N1C(=O)C(=O)N=C1/N=C(/Nc1ccc(Cl)c(Cl)c1)NC1C2CC3CC(C2)CC1C3 (stereo not given)	0.81 (≈ 1.7 µM)	0.093		≥ 320	2.07 (≈ 4.35 µM)	> 320	0.124	2.68 (≈ 5.63 µM)	0.81 (≈ 1.7 µM)	2.07 (≈ 4.35 µM)	2.68 (≈ 5.63 µM)		
CC(C)N1C(=O)C(=O)N=C1/N=C(\NCc1ccccc1)Nc1ccc(Cl)c(Cl)c1	2.36 (≈ 5.46 µM)	> 1		≥ 320	> 5	> 320	> 1	1.3 (≈ 3.01 µM)	2.36 (≈ 5.46 µM)		1.3 (≈ 3.01 µM)		
CN/C(=N\C1=NC(=O)C(=O)N1C(C)C)Nc1ccc(Cl)c(Cl)c1	> 5	> 1		≥ 320	> 5	> 320	> 1	> 5					
CON/C(=N\C1=NC(=O)C(=O)N1C(C)C)Nc1ccc(Cl)c(Cl)c1	> 5	> 1	Active	< 40	> 5	≥ 40	> 1	> 5					
CC(C)N1C(=O)C(=O)N=C1/N=C(\NCCCN(C)C)Nc1ccc(Cl)c(Cl)c1	> 5	> 1		≥ 160	> 5	> 160	> 1	> 5					
CC(C)N1C(=O)C(=O)N=C1/N=C(\NCCN1CCCC1)Nc1ccc(Cl)c(Cl)c1	> 5	> 1		≥ 160	> 5	> 160	0.886	1.32 (≈ 3 µM)			1.32 (≈ 3 µM)		
CC(C)N1C(=O)C(=O)N=C1/N=C(\NCCN(C)C)Nc1ccc(Cl)c(Cl)c1	> 5	> 1		≥ 160	> 5	> 160	> 1	> 5					
C=CCON/C(=N\C1=NC(=O)C(=O)N1C(C)C)Nc1ccc(Cl)c(Cl)c1	8.5 (≈ 21.3 µM)	> 1	Active	120	> 15	160	> 1	6.7 (≈ 16.8 µM)	8.5 (≈ 21.3 µM)		6.7 (≈ 16.8 µM)		
CCN(CC)CCN/C(=N\C1=NC(=O)C(=O)N1C(C)C)Nc1ccc(Cl)c(Cl)c1	> 5	0.525		≥ 160	> 5	> 160	0.294	> 5					
CC(C)N1C(=O)C(=O)N=C1/N=C(\NOC(C)(C)C)Nc1ccc(Cl)c(Cl)c1	2.75 (≈ 6.64 µM)	> 1		≥ 160	3.36 (≈ 8.11 µM)	> 160	> 1	1.14 (≈ 2.75 µM)	2.75 (≈ 6.64 µM)	3.36 (≈ 8.11 µM)	1.14 (≈ 2.75 µM)		
CC(C)N1C(=O)C(=O)N=C1/N=C(\NOCc1ccccc1)Nc1ccc(Cl)c(Cl)c1	> 5	> 1		≥ 160	> 5	> 160	0.214	> 5				27	19
CC(C)N1C(=O)C(=O)N=C1/N=C(/Nc1ccc(Cl)c(Cl)c1)NC(C)(C)C	0.72 (≈ 1.81 µM)	> 1		≥ 320	1.36 (≈ 3.41 µM)	> 320	> 1	1.15 (≈ 2.89 µM)	0.72 (≈ 1.81 µM)	1.36 (≈ 3.41 µM)	1.15 (≈ 2.89 µM)		
CC(C)N1C(=O)C(=O)N=C1/N=C(\NCC(C)(C)C)Nc1ccc(Cl)c(Cl)c1	1.1 (≈ 2.67 µM)	> 1	Active	≥ 320	0.95 (≈ 2.3 µM)	160	> 1	0.37 (≈ 0.897 µM)	1.1 (≈ 2.67 µM)	0.95 (≈ 2.3 µM)	0.37 (≈ 0.897 µM)		
CCN/C(=N\C1=NC(=O)C(=O)N1C(C)C)Nc1ccc(Cl)c(Cl)c1	> 5	> 1		≥ 160	> 5	> 160	> 1	1.67 (≈ 4.51 µM)			1.67 (≈ 4.51 µM)		
CC(C)N1C(=O)C(=O)N=C1/N=C(\NCCCCCCNC(=O)OC(C)(C)C)Nc1ccc(Cl)c(Cl)c1	> 5	0.208		≥ 160	> 5	> 160	0.182	1.46 (≈ 2.7 µM)			1.46 (≈ 2.7 µM)		
CCCCCCN/C(=N\C1=NC(=O)C(=O)N1C(C)C)Nc1ccc(Cl)c(Cl)c1	1.35 (≈ 3.17 µM)			≥ 160	2.8 (≈ 6.57 µM)	> 160	0.131	2.62 (≈ 6.15 µM)	1.35 (≈ 3.17 µM)	2.8 (≈ 6.57 µM)	2.62 (≈ 6.15 µM)		
